Screening data from PubChem BioAssay.
Cneo AK release: causes C. neoformans cell lysis | adenylate kinase release luminescence, 4 h; normalised: neutral wells 0, clomiphene wells 100 | lysis activity, % at 15 µM | 360,000 tested, 0.2% active;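 active = mean lysis activity across replicates of at least 80%, whatever share of replicates individually reach that level; inactive = mean lysis activity below 80%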
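Test system: log-phase Cryptococcus neoformans yeast cells; Quantity: yeast cell density of 5 × 10^6 cells/mL; Buffer or medium: YPD; Doses: single compound concentration per well; Timing: 4 h at 37 °C static, read 1 h later; Measured by: AK luminescence; Read-out basis: lysis from increased AK signal; Control set: Clomiphene as positive control.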
FN deposition inh: fibronectin deposition inhibition; AH1F fibroblasts, Alexa488-fibronectin deposition fluorescence, overnight; inhibition, % at 12.6 µM; 350,000 tested, 0.086% active;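 active = mean inhibition across replicates of 30% or more, regardless of how many single replicates reach that level; inconclusive = mean under 30% yet at least half of replicates reach 30%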;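 also: positive control wells lacked labelled fibronectin entirely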
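Assay system: AH1F fibroblast monolayer, labelled fibronectin deposition. Amount: 10000 cells per well. Also added: labelled fibronectin 24 nM. Compound: single-point pinned compound. Incubation: cell attachment 1 h, compound and FN exposure overnight. Detection: fluorescence after three HBSS washes, excitation 485 nm, emission 525 nm. Read-out: inhibition of fibronectin deposition signal.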
Xi reactivation: X-chromosome reactivation activator | activation, % at 7.58 µM | AID 743238 | XiGFP mouse fibroblasts, % GFP-positive cells imaging, 3 d; cells co-treated with 5-aza-dC sensitizer; scaled so ellipticine positive control = 100% | 360,000 tested, 0.055% active;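 active = mean normalized replicate activation at least 10% and every replicate at or above 10%; inconclusive = only one of the two criteria met; inactive = mean below 10% and not all replicates reach 10%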;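 also: 0% = median of on-plate neutral control wells and 100% = ellipticine 6 µM median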
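assay system = SV40-immortalized XiGFP fibroblast cells, line 68-5-11 | buffer or medium = DMEM plus 5-aza-dC sensitizer | doses = single-point pinned compound dosing | times = 3-day compound exposure, then 15 min fixation at room temperature | benchmarks = positive control ellipticine, 6 µM final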
PGC1a acetyl inh: modulators of PGC1a acetylation; 350,000 tested, 0.17% active; AID 651687; inhibition, % at 15.6 µM; U2OS PGC1a acetylation, AlphaScreen anti-acetyl-lysine; with virally co-expressed GCN5 acetyltransferase;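 active = every replicate shows inhibition of at least 40%; inconclusive = mean inhibition at least 40% but some replicate below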;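 also: 0% = neutral control wells and 100% = positive control wells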
DENV2 CPE: protects cells from dengue virus 2 cytopathic effect; DENV2-infected cells, cytopathic effect rescue, plate reader; CPE inhibition, % at 9.99 µM; 350,000 tested, 1.7% active; AID 651640; in the data active = CPE inhibition above about 20%, passing the limit was not always enough; inconclusive = no clear call, values can overlap the other calls; tested in BHK-21 cells;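 also: 0% = median of neutral control wells and 100% = median of positive control wells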
F508del corr: correctors of CFTR F508del function in bronchial epithelial cells. CFBE cells, YFP halide quenching; stimulated with forskolin plus potentiator P3; % fluorescence drop versus neutral controls. activity (quench increase), % at 7.58 µM. 350,000 tested, 0.36% active;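 active = mean added fluorescence quench of at least 8% versus neutral control, with both replicates also reaching 8%; inconclusive = only one of the mean or replicate conditions met; inactive = mean below 8% and not both replicates reaching 8%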;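 also: cells transiently co-express mutant CFTR-F508del with the halide-sensitive YFP; corrector assay measuring rescue of mutant channel to the surface after 24 h compound exposure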
* marks the source's active call; other numbers are inactive results; ? = inconclusive; / = no result shown; ! = not active in a repeat. Compounds with a hit are over-represented: about 1.9% of the library has one in this group of screens.

SMILES | Cneo AK release | FN deposition inh | Xi reactivation | PGC1a acetyl inh | DENV2 CPE | F508del corr
COc1ccccc1CNC(=O)C[C@@H]1CC[C@@H]2[C@H](COC[C@@H](O)CN2C(=O)Nc2ccc(F)cc2)O1 | -2 | -1 | 0 | -4 | 5 | -2
CC(=O)N1CC2(C1)[C@H](c1ccccc1)[C@@H](CO)N2CC1CCOCC1 | / | / | 0 | 4 | 61* | -5
C[C@H](NC(=O)C1CCN(S(=O)(=O)c2ccccc2)CC1)C(=O)NCc1cccnc1 | 1 | -11 | 0 | -5 | 37* | 4
O=C(c1cc(-c2ccccc2)n[nH]1)N1CCN(S(=O)(=O)c2ccccc2)CC1 | 0 | 1 | 0 | 8 | 43* | -3
COCCNC(=O)C[C@@H]1C[C@@H]2c3cc(NC(=O)Nc4ccc(F)cc4)ccc3O[C@@H]2[C@H](CO)O1 | -2 | -9 | 0 | 5 | -15 | -2
COc1ccc(NC(=O)N(C)C[C@H]2OCCCC[C@H](C)Oc3ccc(NC(=O)CCCN(C)C)cc3C(=O)N([C@H](C)CO)C[C@@H]2C)cc1 | -1 | / | 0 | 5 | -1 | -2
CC(=O)N(C)C[C@H]1Oc2ncc(-c3ccc(C(=O)N(C)C)cc3)cc2C(=O)N([C@@H](C)CO)C[C@@H]1C | 49 | / | 0 | -2 | -1 | -2
COc1ccc2c(c1)NC(C)(C)C=C2C | 0 | -7 | 0 | 5 | 12 | 3
CO[C@@H]1CN(C)C(=O)c2ccc(NC(=O)c3cc(C)on3)cc2OC[C@H](C)N(C(=O)C2CC2)C[C@H]1C | 0 | 2 | 0 | / | 32* | -1
c1ccc(-c2cn(C[C@H]3CC[C@@H]([C@@H]4CC[C@H](Cn5cc(-c6ccccc6)nn5)O4)O3)nn2)cc1 | 1 | -2 | 0 | -12 | 34* | -2
CCN1CCN(c2ccc(S(=O)(=O)N3CCCCC3)cc2NC(=O)c2ccc(C)c(C)c2)CC1 | 0 | 3 | 0 | -10 | 38* | -2
Cc1cc2c(cc1C)C(c1ccccc1OC(C)C)CC(=O)N2 (configuration not stated) | -1 | 2 | 0 | / | -1 | 12*
COc1ccc(NC(=O)N(C)C[C@@H]2Oc3ccc(NC(=O)NC4CCCCC4)cc3C(=O)N([C@@H](C)CO)C[C@@H]2C)cc1 | -4 | / | 0 | 4 | -3 | -2
O=C(C[C@@H]1C=C[C@H](NS(=O)(=O)c2ccc(F)cc2)[C@@H](CO)O1)NCc1ccncn1 | -3 | 4 | 0 | 2 | -10 | 0
O=C(Cc1ccccc1)N1CC(=O)N2[C@H](CO)[C@@H](c3ccc(-c4ccc(F)cc4)cc3)[C@@H]2C1 | / | -3 | 0 | 2 | 1 | 6
CC(C)NC(=O)N(C)C[C@H]1Oc2ncc(C#CCc3ccccc3)cc2C(=O)N([C@@H](C)CO)C[C@@H]1C | 1 | -2 | -1 | 2 | 6 | 2
CCCNC(=S)NNC(=O)c1cc(C2CC2)nc2ccccc12 | -1 | / | 1 | / | 25* | 1
COc1ccc(NC(=O)N2CCCCN3[C@H](C2)[C@H](c2ccc(-c4ccccc4C)cc2)[C@@H]3CO)cc1 | -7 | / | 0 | -7 | 27* | 0
CC(C)CC#Cc1ccc2c(c1)O[C@H](CN(C)C(=O)C1CCC1)[C@H](C)CN([C@H](C)CO)S2(=O)=O | 2 | / | 0 | -7 | 16 | -2
O=C(C[C@@H]1C=C[C@H](NS(=O)(=O)c2ccc(F)cc2)[C@H](CO)O1)NCc1ccc(Cl)c(Cl)c1 | 0 | / | 0 | -2 | -1 | 1
C[C@H]1CN([C@@H](C)CO)C(=O)c2cccc(NC(=O)C3CCOCC3)c2O[C@H]1CN(C)Cc1ccncc1 | 10 | -1 | 0 | -3 | 1 | -2
COc1ccc(COCC23N=C4SCc5ccccc5C(=O)N4[C@H](c4ccccc4O2)[C@H]3CO[Si](C)(C)C(C)(C)C)cc1 | -2 | / | / | -36 | 28* | 1
C/C=C/c1cnc2c(c1)C(=O)N([C@@H](C)CO)C[C@@H](C)[C@H](CN(C)S(=O)(=O)c1ccccc1F)O2 | -5 | / | 0 | -1 | 0 | -1
CN(C)CC(=O)N1CC[C@@H]2[C@H]1c1cc(-c3ccccc3F)ccc1N(C)[C@@H]2CO | 34 | 5 | 0 | 0 | 49* | 2
O=C(C[C@@H]1CC[C@@H]2NC[C@H](O)COC[C@H]2O1)NCc1ccc(Oc2ccccc2)cc1 | 0 | -6 | 0 | 0 | -3 | -1
SMILES | Cneo AK release | FN deposition inh | Xi reactivation | PGC1a acetyl inh | DENV2 CPE | F508del corr
CO[C@H]1CN(C)C(=O)c2ccc(NC(=O)C3CC3)cc2OC[C@@H](C)N(C(=O)c2cnccn2)C[C@@H]1C | / | 3 | 0 | 4 | -5 | 0
O=C(C1=C[C@@H](c2ccc(C(F)(F)F)cc2)C[C@@H](OCc2ccc(CO)cc2)O1)N1CCOCC1 | -4 | 8 | 0 | -19 | 25*! | -3
COc1ccc(CC2C(=O)NC(C)C(=O)N(C)C3Cc4ccc(cc4)Oc4cc(ccc4O)CC(C(=O)NC(C)C(=O)NC(C)C(=O)N2C)N(C)C3=O)cc1 (configuration not stated) | / | 22 | 0 | 70* | ? | 0
CC(C)(C)NC(=S)N/N=C\c1ccc(-c2ccc([N+](=O)[O-])cc2)o1 | 19 | -6 | 66* | 1 | 5 | 0
CCS(=O)(=O)N1CCC2(CC1)OCCN2S(=O)(=O)c1ccccc1 | -1 | -10 | 0 | / | 39* | 0
CCc1nc(C)cn1S(=O)(=O)c1ccc2c(c1)OCCO2 | -3 | 5 | -1 | -3 | 12 | 8.9*
CCC(=O)Nc1ccc2c(c1)OC[C@H](C)N(C(=O)CC)C[C@@H](C)[C@@H](OC)CN(C)C2=O | / | 6 | 0 | 8 | / | -1
CC(N)=Nc1ccc([N+](=O)[O-])cc1 | -2 | -6 | 0 | 7 | / | /
CCC(=O)N1CCC2(CC1)CN(C(=O)Cc1ccccc1)[C@H](CO)c1c2c2ccc(OC)cc2n1C | / | / | 0 | / | 5 | 2
CC1CCCN(C(=O)c2nn(C)c3c2CS(=O)(=O)c2ccccc2-3)C1 (configuration not stated) | -4 | 0 | 0 | -11 | -2 | 1
COC(=O)[C@]12CCCCC=C1N(Cc1ccco1)C(=O)[C@H](CC(=O)N1CCC(c3ccccc3)CC1)C2 | / | -2 | 0 | / | 1 | -3
C[C@@H]1CN([C@@H](C)CO)C(=O)c2cc(NS(C)(=O)=O)ccc2O[C@@H](C)CCCCO[C@@H]1CN(C)Cc1ccc(C(F)(F)F)cc1 | 3 | / | -1 | -2 | 1 | 1
